The source made the active and inactive calls.
Assays:
Rattus norvegicus [1] = experiment: Analgesic activity in naive Sprague-Dawley rat assessed as increase in tail flick latency at 0.3 mg/kg, ip up to 48 hrs by tail-flick assay; type: functional, organism-based
Outline: (§1)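 Naïve male Sprague–Dawley rats were dosed ip (DMSO/Cremophor EL/saline) or by gavage (DMSO in 20% condensed milk). Radiant heat was aimed 3 cm from the tail tip and latency timed by photocell. Baseline was set to ~5–7 s with a 25 s cutoff. Testing ran 1 h pre-dose and up to 48 h after. Peak effect was taken minus vehicle; n = 6–8; blinded.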

Rattus norvegicus [2] = experiment: Analgesic activity in naive Sprague-Dawley rat assessed as tail flick latency at 0.1 to 10 mg/kg administered through oral gavage up to 48 hrs by tail-flick assay; type: functional, organism-based; outline: as §1
Rattus norvegicus [3] = experiment: Analgesic activity in naive Sprague-Dawley rat assessed as tail flick latency at 0.01 mg/kg, ip up to 48 hrs by tail-flick assay; type: functional, organism-based; outline: as §1
[4] = Toxicity in naive Sprague-Dawley rat assessed as motor incoordination at 0.01 mg/kg, ip after 2 to 48 hrs by rotarod test; type: organism-based; conditions: in vivo
Outline: (§2)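 Rats were trained 72 h earlier (3 sessions, 24 h apart) to stay ≥180 s on an accelerating rotarod (4–40 rev over 5 min). Time on rod was recorded to a 3 min cutoff, 1 h pre-dose and 2, 6, 24 and 48 h after ip or oral gavage dosing. Values are peak effect minus vehicle; n = 6–8; blinded.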

[5] = Toxicity in naive Sprague-Dawley rat assessed as hypothermia at 0.01 mg/kg, ip after 2 to 48 hrs by core temperature test; type: organism-based; conditions: in vivo
Outline: (§3)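 Naïve rats were acclimated to a restrainer (two 5-min sessions 20 min apart). Core temperature was taken before and 2, 6, 24 and 48 h after ip (DMSO/Cremophor EL/saline) or oral gavage (DMSO in 20% condensed milk) dosing. Dose-response points are mean peak effect minus vehicle; n = 6–8 rats; blinded.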

[6] = Toxicity in naive Sprague-Dawley rat assessed as immobility at 0.01 mg/kg, ip by after 2 to 48 hrs by catalepsy ring test; type: organism-based; conditions: in vivo
Outline: (§4)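 In the ring immobility test, forepaws were placed on a 12 cm horizontal ring with hindpaws just touching the bench. Time to move off was recorded, 100 s cutoff. Testing was pre-dose and 2, 6, 24 and 48 h after ip or oral gavage dosing. Values are peak effect minus vehicle; n = 6–8; blinded.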

[7] = Efflux ratio of permeability in MDCK cells expressing mdr1 at 10 uM by mass spectroscopic analysis; type: ADME, cell-based, Canis lupus familiaris; conditions: dog
Outline: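 MDCK-mdr1 monolayers were grown 4 days on Transwell filters in DMEM/F12 with 10% FBS. Compound (10 μM) was added apically in HBSS with 25 mM D-glucose, HEPES pH 7.4, and incubated 1 h at 37 °C. Apical and basal samples were quantified by LC-MS/MS (MRM). Values are the average of 2–3 measurements.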

Cannabinoid receptor 2 = Cannabinoid receptor 2 (Homo sapiens, UniProt P34972); experiment: Agonist activity at human CB2R expressed in CHO cells by Ca2+ flux assay; type: functional, cell-based
Cannabinoid receptor 2, sequence (P34972 whole entry): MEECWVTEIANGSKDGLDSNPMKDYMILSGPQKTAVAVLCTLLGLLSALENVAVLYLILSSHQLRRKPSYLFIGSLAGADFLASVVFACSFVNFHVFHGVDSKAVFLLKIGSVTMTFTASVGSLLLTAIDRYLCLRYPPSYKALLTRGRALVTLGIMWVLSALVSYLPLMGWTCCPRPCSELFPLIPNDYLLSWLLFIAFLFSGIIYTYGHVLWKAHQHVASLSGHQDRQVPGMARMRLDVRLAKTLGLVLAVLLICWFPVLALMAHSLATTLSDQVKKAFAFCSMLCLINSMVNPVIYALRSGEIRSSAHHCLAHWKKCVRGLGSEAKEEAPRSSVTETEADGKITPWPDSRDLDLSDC
Outline: (§5)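 CHO cells stably co-expressing human CB1 or CB2 with Gαq16 were seeded at 40000/well and grown 24 h at 37 °C. They were loaded 1 h at 37 °C with Fluo-4 AM (2 μM final) in HBSS/20 mM HEPES/1% BSA/probenecid. Agonist was added after ~17 s baseline, and fluorescence (ex 488/em 525) was read each 1 s for 60 s. Runs were done 3–6 times; mean ± SEM.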

Cannabinoid receptor 1 [8] = target: T1, Cannabinoid receptor 1 (Homo sapiens, UniProt P21554); experiment: Displacement of [3H]-CP55940 from human CB1 receptor
T1 sequence (P21554 whole entry): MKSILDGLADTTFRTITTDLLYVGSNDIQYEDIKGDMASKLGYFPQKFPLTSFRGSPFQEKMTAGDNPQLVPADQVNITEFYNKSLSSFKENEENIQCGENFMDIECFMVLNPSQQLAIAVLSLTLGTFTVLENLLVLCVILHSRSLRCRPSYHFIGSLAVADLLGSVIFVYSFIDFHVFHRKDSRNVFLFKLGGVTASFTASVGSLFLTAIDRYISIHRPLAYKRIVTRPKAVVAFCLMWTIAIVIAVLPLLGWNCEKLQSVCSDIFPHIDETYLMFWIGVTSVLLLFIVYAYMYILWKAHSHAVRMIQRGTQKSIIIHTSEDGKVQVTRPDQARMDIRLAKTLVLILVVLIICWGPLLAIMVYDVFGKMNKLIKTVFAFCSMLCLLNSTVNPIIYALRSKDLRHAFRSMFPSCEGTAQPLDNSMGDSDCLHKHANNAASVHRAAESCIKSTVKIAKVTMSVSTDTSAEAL
Outline: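 Radioligand displacement used [3H]-CP55940 as tracer in heterologous competition binding. Unlabeled reference ligands defined nonspecific binding. Ki was calculated by Cheng–Prusoff.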

Rattus norvegicus [9] = experiment: Antiallodynic activity in SNE-induced mechanical allodynia naive Sprague-Dawley rat model assessed as reversible […] in hindpaw ipsilateral withdrawal threshold at 0.3 mg/kg, ip preincubated for 3 hrs followed by SNE addition; type: functional, organism-based
Outline: (§6)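 Male Sprague–Dawley rats received unilateral sciatic nerve entrapment. Testing began 8 days post-surgery at 3-day intervals, dosed ip in DMSO/Cremophor EL/saline. Hindpaw withdrawal threshold (g) was read with a digital von Frey meter, 4 readings per paw at 30 s spacing, averaged. Reads were taken 1 h before and 3, 6, 24 and 48 h after dosing; n = 8; blinded; one-way RM ANOVA.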

Rattus norvegicus [10] = experiment: Increase in SNE-induced hindpaw contralateral withdrawal threshold in naive Sprague-Dawley rat at 0.3 mg/kg, ip incubated for 3 hrs followed by SNE addition; type: organism-based; conditions: in vivo; outline: as §6
Rattus norvegicus [11] = experiment: Antiallodynic activity in SNE-induced mechanical allodynia naive Sprague-Dawley rat model assessed as […] in hindpaw ipsilateral withdrawal threshold at 3 mg/kg, po preincubated for 3 hrs followed by SNE addition; type: functional, organism-based
Outline: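 SNE rats were dosed by oral gavage (drug in DMSO diluted in 20% sweetened condensed milk, 16 mL/kg). Ipsilateral/contralateral hindpaw withdrawal thresholds were measured by digital von Frey, 4 readings per paw averaged, before and at intervals after dosing. n = 8 rats; blinded; one-way RM ANOVA against predrug values.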

[12] = Cmax in naive naive Sprague-Dawley rat at 0.3 mg/kg, ip by LC/MS/MS analysis; type: ADME, organism-based; set-up: dose 0.3 mg/kg, route intraperitoneal; conditions: in vivo
Outline: (§7)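 Male Sprague–Dawley rats given a single ip injection (drug in 50/50 DMSO:Cremophor EL, diluted in sterile saline, 1.5 mL/kg). Tail-vein blood (~110 μL) drawn at intervals after brief restraint, centrifuged, plasma stored −20 °C. Quantified by LC-MS/MS against standard curves prepared in samples from untreated animals; n = 3 rats.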

[13] = AUC in naive Sprague-Dawley rat at 0.3 mg/kg, ip by LC/MS/MS analysis; type: ADME, organism-based; conditions: in vivo; outline: as §7
[14] = Half life in naive Sprague-Dawley rat at 0.3 mg/kg, ip by LC/MS/MS analysis; type: ADME, organism-based; conditions: in vivo; outline: as §7
[15] = Ratio of drug level in brain to plasma in naive Sprague-Dawley rat at 0.3 mg/kg, ip after 75 mins; type: ADME, organism-based; conditions: read-out: BPR
Outline: (§8)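 Samples taken from 3 rats ~75 min after ip dosing. CSF (100–150 μL) was taken from the cisterna magna under isoflurane. Brain was removed after pentobarbital anesthesia and cold-saline intracardiac perfusion. Plasma came from tail-vein blood. Drug was measured by LC-MS/MS against standard curves made in untreated-animal matrix, and the ratio was taken to plasma.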

[16] = Ratio of drug level in cerebrospinal fluid to plasma in naive Sprague-Dawley rat at 0.3 mg/kg, ip after 75 mins; type: ADME, organism-based, CSF/Plasma; outline: as §8
[17] = Toxicity in naive Sprague-Dawley rat assessed as motor incoordination at 0.3 mg/kg, ip after 2 to 48 hrs by rotarod test; type: organism-based; conditions: in vivo; outline: as §2
[18] = Toxicity in naive Sprague-Dawley rat assessed as immobility at 0.3 mg/kg, ip after 2 to 48 hrs by catalepsy ring test; type: organism-based; conditions: in vivo; outline: as §4
[19] = Toxicity in naive Sprague-Dawley rat assessed as hypothermia at 0.3 mg/kg, ip after 2 to 48 hrs by core temperature test; type: organism-based; conditions: in vivo; outline: as §3
Rattus norvegicus [20] = experiment: (§9) Antiallodynic activity in SNE-induced mechanical allodynia naive Sprague-Dawley rat model assessed as decrease in hindpaw ipsilateral withdrawal threshold at 0.6 mg/kg, ip preincubated for 3 hrs followed by SNE addition in presence of SR141716; type: functional, organism-based
Outline: (§10)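 SNE rats were given the test agonist ip alone, or 30 min after pretreatment with a selective CB1R or CB2R antagonist, with sessions at 3-day intervals. Ipsilateral hindpaw withdrawal threshold was measured by digital von Frey (4 readings per paw averaged). Tests were blinded.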

Rattus norvegicus [21] = experiment: Antiallodynic activity in SNE-induced mechanical allodynia naive Sprague-Dawley rat model assessed as decrease in hindpaw ipsilateral withdrawal threshold at 0.6 mg/kg, ip preincubated for 3 hrs followed by SNE addition in presence of SR144528; type: functional, organism-based; outline: as §10
[22] = Toxicity in naive Sprague-Dawley rat assessed as motor incoordination at 10 mg/kg administered through oral gavage after 2 to 48 hrs by rotarod test; type: organism-based; conditions: in vivo; outline: as §2
[23] = Toxicity in naive Sprague-Dawley rat assessed as hypothermia at 10 mg/kg administered through oral gavage after 2 to 48 hrs by core temperature test; type: organism-based; conditions: in vivo; outline: as §3
[24] = Toxicity in naive Sprague-Dawley rat assessed as immobility at 10 mg/kg administered through oral gavage after 2 to 48 hrs by catalepsy ring test; type: organism-based; conditions: in vivo; outline: as §4
Rattus norvegicus [25] = experiment: Antiallodynic activity in SNE-induced mechanical allodynia naive Sprague-Dawley rat model assessed as decrease in hindpaw ipsilateral withdrawal threshold at 0.6 mg/kg, ip preincubated for 3 hrs followed by SNE addition in presence of rimonabant; type: functional, organism-based; outline: as §10
Rattus norvegicus [26] = experiment: as §9, with “tert-Butyl-4-[5-(4-Chlorophenyl)-1-(2,4-dichlorophenyl)-4- methyl-1H-pyrazole-3-amido]piperidine-1-carboxylate” for “SR141716”; type: functional, organism-based; outline: as §10
Cannabinoid receptor 1 [27] = target: T1, Cannabinoid receptor 1; experiment: Agonist activity at human CB1R expressed in CHO cells by Ca2+ flux assay; type: functional, cell-based; outline: as §5
[28] = Metabolic stability in Sprague-Dawley rat plasma assessed as compound remaining at 10 uM measured at 1 hr by LC/MS analysis; type: ADME, cell-free
Outline: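 Compound (10 μM final, from 1 mM ethanol stock) was incubated in male Sprague–Dawley rat plasma at 37 °C. Aliquots taken at 0, 30 and 60 min were extracted with 3 volumes methanol and centrifuged. Supernatants were analysed by LC/MS.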

[29] = Metabolic stability in Sprague-Dawley rat liver S9 fraction assessed as compound remaining at 10 uM measured at 1 hr by LC/MS analysis; type: ADME, subcellular; conditions: s9, 1 h
Outline: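 Compound (10 μM final, from 1 mM ethanol stock) was incubated at 37 °C in male Sprague–Dawley rat liver S9 (1 mg protein/mL). The mix held an NADPH-regenerating system (1 mM NADP, 5 mM glucose 6-phosphate, 1 U/mL G6PDH) in 50 mM KPO4 pH 7.4 with 3 mM MgCl2, preincubated 5 min. Samples at 0–120 min were methanol-extracted and analysed by LC/MS.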

Cannabinoid receptor 1 [30] = target: Cannabinoid receptor 1 (Rattus norvegicus, UniProt P20272); experiment: Displacement of [3H]-CP55940 from rat CB1 receptor
Cannabinoid receptor 1 (Rattus norvegicus, UniProt P20272), sequence (P20272 whole entry): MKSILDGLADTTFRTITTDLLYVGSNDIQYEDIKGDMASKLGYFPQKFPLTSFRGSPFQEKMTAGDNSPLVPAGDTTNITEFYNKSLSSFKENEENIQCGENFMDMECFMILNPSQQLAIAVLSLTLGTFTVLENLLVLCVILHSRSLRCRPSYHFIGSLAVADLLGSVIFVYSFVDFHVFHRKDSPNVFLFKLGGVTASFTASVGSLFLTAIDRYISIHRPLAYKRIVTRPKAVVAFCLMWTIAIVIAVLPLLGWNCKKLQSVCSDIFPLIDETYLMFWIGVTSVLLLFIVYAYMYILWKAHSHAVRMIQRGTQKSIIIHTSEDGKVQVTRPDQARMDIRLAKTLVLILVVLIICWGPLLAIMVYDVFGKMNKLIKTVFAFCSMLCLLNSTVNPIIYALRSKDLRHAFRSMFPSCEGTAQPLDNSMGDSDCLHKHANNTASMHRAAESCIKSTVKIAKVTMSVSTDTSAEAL

## CCCCCCC(C)(C)c1cc(O)c2c(c1)OC(C)(C)[C@@H]1CC=C(CO)C[C@@H]21
Rattus norvegicus [1]
  Activity: Active
Rattus norvegicus [2]
  Activity: Active
Rattus norvegicus [3]
  Activity: Active
[4]
  Activity: Toxic
[5]
  Activity: Toxic
[6]
  Activity: Toxic

## C1=C(CCN2CCOCC2)c2ccccc2/C1=C/c1ccc2c3c(cccc13)CC2
[7]
  Ratio: 0.0014
Cannabinoid receptor 2
  EC50: 594 nM
  Emax: 20%

## O=C(O)CCCn1cc(C(=O)c2cccc3ccccc23)c2ccccc21
Cannabinoid receptor 1 [8]
  Ki: > 10000 nM

## CCCc1ccc(/C=C2\C=C(CCN3CCOCC3)c3ccccc32)c2ccccc12
Rattus norvegicus [9]
  Activity: Active
Rattus norvegicus [10]
  Activity: Toxic
Rattus norvegicus [11]
  Activity: Active
[12]
  Cmax: 11.9 ng/mL
[13]
  AUC: 112 ng·h/mL
[14]
  half-life: 7.2 h
[15]
  Kp at 1.25 h: 0.182
[16]
  Kp at 1.25 h: 0.001
Rattus norvegicus [1]
  Activity: Active
Rattus norvegicus [2]
  Activity: Active
[17]
  Activity: Non-Toxic
[18]
  Activity: Non-Toxic
[19]
  Activity: Non-Toxic
Rattus norvegicus [20]
  Activity: inactive
Rattus norvegicus [21]
  Activity: Active
[22]
  Activity: Non-Toxic
[23]
  Activity: Non-Toxic
[24]
  Activity: Non-Toxic
Rattus norvegicus [25]
  Activity: inactive
Rattus norvegicus [26]
  Activity: inactive
Cannabinoid receptor 1 [27]
  EC50: 182 nM
  Emax: 108%
Cannabinoid receptor 2
  EC50: 94 nM
  Emax: 69%
[28]
  Stability: 92%
[29]
  Stability: 37%

## CCCCCCC1=C/C(=C\c2cccc3ccccc23)c2ccccc21
Cannabinoid receptor 1 [8]
  Ki: 436 nM

## C1=C(CCN2CCOCC2)c2ccccc2/C1=C/c1cccc2ccccc12
Rattus norvegicus [9]
  Activity: Active
[7]
  Ratio: 0.001
Cannabinoid receptor 1 [27]
  EC50: 257 nM
  Emax: 103%
Cannabinoid receptor 2
  EC50: 138 nM
  Emax: 27%
[28]
  Stability: 98.5%
[29]
  Stability: 22.5%

## CCCCCn1cc(C(=O)c2cccc3ccccc23)c2ccc(F)cc21
[28]
  Stability: 80%
[29]
  Stability: 30%

## CCCCCn1cc(C(=O)c2cccc3ccccc23)c2c(F)cccc21
[28]
  Stability: 69%
[29]
  Stability: 5%

## COc1ccc(C(=O)c2c(C)n(CCN3CCOCC3)c3ccccc23)cc1 [PRAVADOLINE]
Cannabinoid receptor 1 [30]
  Ki: 2510 nM

Source: ChEMBL document CHEMBL4431329, “Peripherally Selective Cannabinoid 1 Receptor (CB1R) Agonists for the Treatment of Neuropathic Pain” (J Med Chem, 2016)
